# Test results from ChEMBL document CHEMBL5113423, “Discovery and preclinical profile of sudapyridine (WX-081), a novel anti-tuberculosis agent” (Bioorg Med Chem Lett, 2022).
# Legend:
# [1] = system: Mycobacterium tuberculosis; assay: Antimycobacterial activity against Mycobacterium tuberculosis H37Rv assessed as mycobacterial growth inhibition by microplate alamar blue assay; assay type: functional
# In short: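 M. tuberculosis H37Rv under normoxic conditions, microplate alamar blue assay (MABA) following Cho et al. Read-out is MIC.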
# [2] = system: Mycobacterium tuberculosis; assay: Antimycobacterial activity against Mycobacterium tuberculosis H37Rv assessed as mycobacterial growth inhibition by low oxygen recovery assay; assay type: functional
# In short: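 M. tuberculosis H37Rv under hypoxic conditions, low-oxygen recovery assay (LORA) following Cho et al. Read-out is MIC.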
# [3] = Cytotoxicity against human HeLa cells; assay type: toxicity, cell-based
# [4] = Cytotoxicity against African green monkey Vero cells; assay type: toxicity, cell-based; settings: chlorocebus sabaeus
# [5] = system: Mycobacterium tuberculosis; assay: Antimycobacterial activity against drug-sensitive Mycobacterium tuberculosis assessed as mycobacterial growth inhibition; assay type: functional
# [6] = Apparent permeability across apical side to basolateral side in dog MDCK cells; assay type: ADME, cell-based, Canis lupus familiaris
# [7] = Apparent permeability across basolateral side to apical side in dog MDCK cells; assay type: ADME, cell-based, Canis lupus familiaris
# [8] = Plasma protein binding in human assessed as bound fraction; assay type: ADME, cell-free; settings: read-out: PPB
# [9] = Plasma protein binding in rat assessed as bound fraction; assay type: ADME, cell-free; settings: read-out: PPB
# Cytochrome P450 1A2 = biological target: T1, Cytochrome P450 1A2 (Homo sapiens, UniProt P05177); assay: Inhibition of CYP1A2 (unknown origin); assay type: ADME
# T1 sequence (P05177 whole entry): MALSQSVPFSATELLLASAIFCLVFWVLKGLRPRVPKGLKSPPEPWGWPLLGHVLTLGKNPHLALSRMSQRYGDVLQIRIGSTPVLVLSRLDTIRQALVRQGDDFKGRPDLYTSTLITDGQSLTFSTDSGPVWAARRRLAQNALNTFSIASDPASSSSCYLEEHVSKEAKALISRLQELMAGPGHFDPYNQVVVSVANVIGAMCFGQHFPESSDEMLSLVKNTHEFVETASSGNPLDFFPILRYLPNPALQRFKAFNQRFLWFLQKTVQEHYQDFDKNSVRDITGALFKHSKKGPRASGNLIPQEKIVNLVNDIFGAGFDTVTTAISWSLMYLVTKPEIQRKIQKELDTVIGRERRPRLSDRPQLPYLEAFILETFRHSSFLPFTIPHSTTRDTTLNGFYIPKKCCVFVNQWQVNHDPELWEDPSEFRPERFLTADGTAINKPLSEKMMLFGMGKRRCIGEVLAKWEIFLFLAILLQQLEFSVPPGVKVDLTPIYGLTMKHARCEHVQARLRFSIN
# In short: (§1)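 Each CYP isoform screened for inhibition at a single test concentration of 10 μM.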
# Cytochrome P450 2C9 = Cytochrome P450 2C9 (Homo sapiens, UniProt P11712); assay: Inhibition of CYP2C9 (unknown origin); assay type: ADME; in short: as §1
# Cytochrome P450 2C9, sequence (P11712 whole entry): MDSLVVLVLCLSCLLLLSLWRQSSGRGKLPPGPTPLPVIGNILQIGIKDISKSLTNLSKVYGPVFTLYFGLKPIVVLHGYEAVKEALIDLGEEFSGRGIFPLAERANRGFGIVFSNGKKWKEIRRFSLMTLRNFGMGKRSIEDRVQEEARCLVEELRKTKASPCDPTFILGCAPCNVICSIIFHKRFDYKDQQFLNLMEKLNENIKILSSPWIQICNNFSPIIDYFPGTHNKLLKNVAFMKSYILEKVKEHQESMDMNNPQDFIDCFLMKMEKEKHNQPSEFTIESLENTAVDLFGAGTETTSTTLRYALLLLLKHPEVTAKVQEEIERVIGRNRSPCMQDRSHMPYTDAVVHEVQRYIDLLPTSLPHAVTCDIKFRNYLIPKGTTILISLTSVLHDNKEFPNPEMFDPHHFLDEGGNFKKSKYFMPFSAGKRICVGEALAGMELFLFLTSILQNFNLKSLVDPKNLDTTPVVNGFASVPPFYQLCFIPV
# Cytochrome P450 2C19 = Cytochrome P450 2C19 (Homo sapiens, UniProt P33261); assay: Inhibition of CYP2C19 (unknown origin); assay type: ADME; in short: as §1
# Cytochrome P450 2C19, sequence (P33261 whole entry): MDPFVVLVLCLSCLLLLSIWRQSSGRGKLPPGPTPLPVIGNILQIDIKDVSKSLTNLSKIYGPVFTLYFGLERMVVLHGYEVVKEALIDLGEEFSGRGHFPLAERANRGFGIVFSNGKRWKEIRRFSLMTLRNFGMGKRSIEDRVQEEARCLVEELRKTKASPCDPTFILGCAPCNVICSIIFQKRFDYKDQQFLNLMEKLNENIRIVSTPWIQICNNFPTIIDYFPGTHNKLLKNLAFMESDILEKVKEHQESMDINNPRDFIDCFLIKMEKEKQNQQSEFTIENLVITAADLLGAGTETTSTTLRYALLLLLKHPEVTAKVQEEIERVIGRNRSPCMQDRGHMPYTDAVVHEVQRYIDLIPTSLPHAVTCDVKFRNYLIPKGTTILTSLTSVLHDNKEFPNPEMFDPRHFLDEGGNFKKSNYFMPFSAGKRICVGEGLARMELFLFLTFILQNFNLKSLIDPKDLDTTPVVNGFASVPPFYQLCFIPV
# Cytochrome P450 2D6 = Cytochrome P450 2D6 (Homo sapiens, UniProt P10635); assay: Inhibition of CYP2D6 (unknown origin); assay type: ADME; in short: as §1
# Cytochrome P450 2D6, sequence (P10635 whole entry): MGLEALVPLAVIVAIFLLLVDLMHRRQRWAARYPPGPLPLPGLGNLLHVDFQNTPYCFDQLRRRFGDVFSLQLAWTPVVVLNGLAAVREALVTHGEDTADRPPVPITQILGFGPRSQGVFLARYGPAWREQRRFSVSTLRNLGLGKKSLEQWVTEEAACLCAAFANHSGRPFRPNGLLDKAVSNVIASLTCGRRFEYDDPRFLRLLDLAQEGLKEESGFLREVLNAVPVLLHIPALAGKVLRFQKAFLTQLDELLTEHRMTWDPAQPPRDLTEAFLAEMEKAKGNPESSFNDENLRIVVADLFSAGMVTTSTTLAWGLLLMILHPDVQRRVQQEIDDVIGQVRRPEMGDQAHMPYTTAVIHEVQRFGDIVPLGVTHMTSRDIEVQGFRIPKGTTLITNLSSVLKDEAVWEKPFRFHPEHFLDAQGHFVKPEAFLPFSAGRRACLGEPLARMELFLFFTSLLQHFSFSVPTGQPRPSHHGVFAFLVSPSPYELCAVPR
# [10] = Drug concentration in CD-1 mouse lung at 6.25 mg/kg,po measured after 96 hrs; assay type: ADME, organism-based; settings: read-out: Ct
# In short: (§2)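 Tissue distribution study in CD-1 mice (6.25 mg/kg oral) and SD rats (5.0 mg/kg oral). Lung concentration (ng/g) and plasma concentration (ng/mL) measured 96 h after dosing. Lung/plasma ratio is lung concentration divided by plasma concentration.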
# [11] = Drug concentration in CD-1 mouse plasma at 6.25 mg/kg,po measured after 96 hrs; assay type: ADME, organism-based; in short: as §2
# [12] = Ratio of drug concentration in CD-1 mouse lung to plasma at 6.25 mg/kg,po measured after 96 hrs; assay type: ADME, organism-based; in short: as §2
# [13] = Drug concentration in Sprague-Dawley rat lung at 5 mg/kg,po measured after 96 hrs; assay type: ADME, organism-based; settings: read-out: Ct; in short: as §2
# [14] = Drug concentration in Sprague-Dawley rat plasma at 5 mg/kg,po measured after 96 hrs; assay type: ADME, organism-based; in short: as §2
# [15] = Ratio of drug concentration in Sprague-Dawley rat lung to plasma at 5 mg/kg,po measured after 96 hrs; assay type: ADME, organism-based; in short: as §2
# [16] = AUC in Sprague-Dawley rat at 200 mg/kg,po measured after 12 days; assay type: ADME, organism-based; design: time 12 day, dose 200 mg/kg, route po; settings: in vivo
# In short: (§3)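 14-day pilot toxicology study in rats, 8 males and 8 females per dose level. Daily oral dosing, with 200 mg/kg as the high dose. Drug exposure is reported as AUC in µM·h.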
# [17] = Toxicity in Sprague-Dawley rat assessed as death at 200 mg/kg,po measured after 12 days; assay type: organism-based; settings: in vivo, 288 h, time 12 day
# [18] = Toxicity in Beagle dog assessed as effect on electrocardiogram at 200 mg/kg,po; assay type: organism-based, Canis lupus familiaris; settings: in vivo
# In short: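 14-day GLP toxicology study in Beagle dogs; oral dosing once daily at 200 mg/kg, given in parallel with the reference drug. ECG recorded daily to detect qualitative changes and QTc interval prolongation.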
# [19] = Efflux ratio of apparent permeability across basolateral to apical over apical to basolateral membrane in dog MDCK cells; assay type: ADME, cell-based, Canis lupus familiaris
# [20] = Microsomal stability in human liver microsomes assessed as clearance; assay type: ADME, Microsome; settings: read-out: CLH
# [21] = Microsomal stability in rat liver microsomes assessed as clearance; assay type: ADME, Microsome; settings: read-out: CLH
# [22] = Microsomal stability in mouse liver microsomes assessed as clearance; assay type: ADME, Microsome; settings: read-out: CLH
# Cytochrome P450 3A4 = Cytochrome P450 3A4 (Homo sapiens, UniProt P08684); assay: Inhibition of CYP3A4 (unknown origin); assay type: ADME; in short: as §1
# Cytochrome P450 3A4, sequence (P08684 whole entry): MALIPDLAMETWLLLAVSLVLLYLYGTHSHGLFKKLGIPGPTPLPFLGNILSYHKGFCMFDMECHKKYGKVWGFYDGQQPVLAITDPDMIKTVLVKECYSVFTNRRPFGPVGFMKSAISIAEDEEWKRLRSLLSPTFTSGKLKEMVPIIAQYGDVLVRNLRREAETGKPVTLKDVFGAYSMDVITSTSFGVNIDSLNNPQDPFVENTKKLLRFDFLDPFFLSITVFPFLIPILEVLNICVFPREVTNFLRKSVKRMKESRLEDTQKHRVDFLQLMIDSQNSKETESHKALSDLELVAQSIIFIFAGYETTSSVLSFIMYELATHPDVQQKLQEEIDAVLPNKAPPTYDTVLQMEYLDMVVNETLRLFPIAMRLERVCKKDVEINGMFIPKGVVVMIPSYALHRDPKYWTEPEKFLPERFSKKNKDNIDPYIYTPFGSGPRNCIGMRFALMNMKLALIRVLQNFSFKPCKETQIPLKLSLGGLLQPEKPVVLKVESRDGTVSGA
# [23] = biological target: Voltage-gated inwardly rectifying potassium channel KCNH2 (Homo sapiens, UniProt Q12809); assay: Inhibition of human ERG; assay type: toxicity
# Voltage-gated inwardly rectifying potassium channel KCNH2, sequence (Q12809 whole entry): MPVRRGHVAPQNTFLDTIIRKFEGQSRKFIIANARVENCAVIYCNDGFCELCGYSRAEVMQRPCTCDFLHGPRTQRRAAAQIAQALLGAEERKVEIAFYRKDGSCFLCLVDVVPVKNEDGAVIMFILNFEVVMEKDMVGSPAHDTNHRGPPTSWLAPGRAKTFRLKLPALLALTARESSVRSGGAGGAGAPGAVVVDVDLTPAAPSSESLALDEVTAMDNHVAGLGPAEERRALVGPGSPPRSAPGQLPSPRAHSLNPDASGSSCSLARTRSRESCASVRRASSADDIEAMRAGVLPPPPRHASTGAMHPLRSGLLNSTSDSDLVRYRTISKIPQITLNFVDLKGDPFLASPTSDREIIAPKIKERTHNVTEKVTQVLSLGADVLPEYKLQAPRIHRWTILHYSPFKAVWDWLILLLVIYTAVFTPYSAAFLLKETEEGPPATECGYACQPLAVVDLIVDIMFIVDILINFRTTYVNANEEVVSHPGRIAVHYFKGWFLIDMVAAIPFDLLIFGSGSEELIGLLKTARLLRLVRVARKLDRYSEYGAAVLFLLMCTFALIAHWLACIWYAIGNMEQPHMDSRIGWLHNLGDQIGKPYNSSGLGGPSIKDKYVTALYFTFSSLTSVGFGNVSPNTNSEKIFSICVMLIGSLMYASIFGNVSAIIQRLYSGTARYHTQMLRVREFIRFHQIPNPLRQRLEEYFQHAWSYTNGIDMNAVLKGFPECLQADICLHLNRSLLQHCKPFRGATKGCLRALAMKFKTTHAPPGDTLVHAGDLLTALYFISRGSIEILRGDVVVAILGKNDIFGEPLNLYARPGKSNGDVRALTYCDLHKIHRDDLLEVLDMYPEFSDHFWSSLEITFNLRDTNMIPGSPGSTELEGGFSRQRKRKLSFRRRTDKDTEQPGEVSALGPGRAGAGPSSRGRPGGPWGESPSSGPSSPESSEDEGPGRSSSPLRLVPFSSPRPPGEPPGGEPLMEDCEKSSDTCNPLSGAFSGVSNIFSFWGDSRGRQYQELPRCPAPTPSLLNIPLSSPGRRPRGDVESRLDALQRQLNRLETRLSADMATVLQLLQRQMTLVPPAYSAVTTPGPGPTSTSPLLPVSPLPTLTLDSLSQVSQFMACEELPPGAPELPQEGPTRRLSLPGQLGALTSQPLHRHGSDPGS
# [24] = Clearance in mouse at 1 mg/kg,iv; assay type: ADME, organism-based; settings: in vivo
# In short: (§4)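 CD-1 mice. Single iv dose of 1 mg/kg. Clearance and half-life are derived from plasma concentration-time data.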
# [25] = Volume of distribution at steady state in mouse at 1 mg/kg,iv; assay type: ADME, organism-based; settings: in vivo, read-out: Vdss
# In short: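 PK in CD-1 mice at 1 mg/kg iv and 6.25 mg/kg po. Vd, CL and t1/2 taken from the iv arm; Cmax, AUC0-last and F% taken from the oral arm.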
# [26] = Half life in mouse at 1 mg/kg,iv; assay type: ADME, organism-based; settings: in vivo; in short: as §4
# [27] = Cmax in mouse at 6.25 mg/kg,po; assay type: ADME, organism-based; design: dose 6.25 mg/kg, route po; settings: in vivo
# [28] = AUC (0 to last) in mouse at 6.25 mg/kg,po; assay type: ADME, organism-based; design: time 0 - last, dose 6.25 mg/kg, route po; settings: in vivo
# [29] = Oral bioavailability in mouse at 6.25 mg/kg; assay type: ADME, organism-based; settings: in vivo
# [30] = Clearance in Sprague-Dawley rat at 1 mg/kg,iv; assay type: ADME, organism-based; settings: in vivo
# In short: (§5)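 SD rats. Single iv dose of 1 mg/kg. Clearance and half-life are derived from plasma concentration-time data.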
# [31] = Volume of distribution at steady state in Sprague-Dawley rat at 1 mg/kg,iv; assay type: ADME, organism-based; settings: in vivo, read-out: Vdss
# In short: (§6)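 PK in SD rats (1 mg/kg iv, 5.0 mg/kg po) and Beagle dogs (0.5 mg/kg iv, 2.0 mg/kg po). Vd taken from the iv arm, alongside CL and t1/2. Cmax and AUC0-last taken from the oral arm; F% calculated.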
# [32] = Half life in Sprague-Dawley rat at 1 mg/kg,iv; assay type: ADME, organism-based; settings: in vivo; in short: as §5
# [33] = Cmax in Sprague-Dawley rat at 5 mg/kg,po; assay type: ADME, organism-based; design: dose 5 mg/kg, route po; settings: in vivo
# [34] = AUC (0 to last) in Sprague-Dawley rat at 5 mg/kg,po; assay type: ADME, organism-based; design: time 0 - last, dose 5 mg/kg, route po; settings: in vivo
# [35] = Oral bioavailability in Sprague-Dawley rat at 5 mg/kg; assay type: ADME, organism-based; settings: in vivo
# [36] = Clearance in Beagle dog at 0.5 mg/kg,iv; assay type: ADME, organism-based, Canis lupus familiaris; settings: in vivo
# In short: (§7)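 Beagle dogs. Single iv dose of 0.5 mg/kg. Clearance and half-life are derived from plasma concentration-time data.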
# [37] = Volume of distribution at steady state in Beagle dog at 0.5 mg/kg,iv; assay type: ADME, organism-based, Canis lupus familiaris; settings: in vivo, read-out: Vdss; in short: as §6
# [38] = Half life in Beagle dog at 0.5 mg/kg,iv; assay type: ADME, organism-based, Canis lupus familiaris; settings: in vivo; in short: as §7
# [39] = Cmax in Beagle dog at 2 mg/kg,po; assay type: ADME, organism-based, Canis lupus familiaris; design: dose 2 mg/kg, route po; settings: in vivo
# [40] = AUC (0 to last) in Beagle dog at 2 mg/kg,po; assay type: ADME, organism-based, Canis lupus familiaris; design: time 0 - last, dose 2 mg/kg, route po; settings: in vivo
# [41] = Oral bioavailability in Beagle dog at 2 mg/kg; assay type: ADME, organism-based, Canis lupus familiaris; settings: in vivo
# [42] = AUC in Sprague-Dawley rat at 200 mg/kg,po measured after 14 days; assay type: ADME, organism-based; design: dose 200 mg/kg, time 14 day, route po; settings: in vivo; in short: as §3
# [43] = Toxicity in Sprague-Dawley rat assessed as death at 200 mg/kg,po measured after 14 days; assay type: organism-based; settings: in vivo, 336 h, time 14 day
# In short: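 14-day pilot oral toxicology study in rats, 8 males and 8 females per dose level. Dosing once daily at 30, 100 and 200 mg/kg, with the reference drug at 200 mg/kg. Deaths counted over the 14 days; drug exposure (AUC) recorded in the high-dose groups.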
smiles,measurement,setting,value
COc1nc2ccc(Br)cc2cc1[C@@H](c1ccccc1)[C@@](O)(CCN(C)C)c1cccc2ccccc12 [BEDAQUILINE],MIC,[1],0.03 µg/mL
same,MIC,[2],< 0.2 µg/mL
same,CC50,[3],> 64 µg/mL
same,CC50,[4],> 50 µg/mL
same,MIC50,[5],0.029 µg/mL
same,MIC90,[5],0.043 µg/mL
same,Papp A→B,[6],0.06 ×10⁻⁶ cm/s
same,Papp B→A,[7],0.09 ×10⁻⁶ cm/s
same,fraction unbound,[8],< 0.01
same,fraction unbound,[9],< 0.01
same,IC50,Cytochrome P450 1A2,> 10 µM
same,IC50,Cytochrome P450 2C9,> 10 µM
same,IC50,Cytochrome P450 2C19,> 10 µM
same,IC50,Cytochrome P450 2D6,> 10 µM
same,concentration at 96 h,[10],135 ng/g
same,concentration at 96 h,[11],4.56 ng/mL
same,Kp at 96 h,[12],29.6
same,concentration at 96 h,[13],58.8 ng/g
same,concentration at 96 h,[14],1.52 ng/mL
same,Kp at 96 h,[15],38.7
same,AUC at 288 h,[16],109 µM·h
same,Activity,[17],Toxic
same,Activity,[18],10%
COc1nc(-c2ccc(Cl)cc2)ccc1[C@@H](c1ccccc1)[C@@](O)(CCN(C)C)c1cccc2ccccc12,MIC,[1],0.08 µg/mL
same,MIC,[2],0.56 µg/mL
same,CC50,[3],> 64 µg/mL
same,CC50,[4],> 50 µg/mL
same,MIC50,[5],0.083 µg/mL
same,MIC90,[5],0.152 µg/mL
same,Papp A→B,[6],0.04 ×10⁻⁶ cm/s
same,Papp B→A,[7],0.11 ×10⁻⁶ cm/s
same,efflux ratio,[19],2.54
same,fraction unbound,[8],< 0.01
same,fraction unbound,[9],< 0.01
same,microsomal CLint,[20],39.4 µL/min/mg
same,microsomal CLint,[21],45.7 µL/min/mg
same,microsomal CLint,[22],71.3 µL/min/mg
same,IC50,Cytochrome P450 1A2,> 10 µM
same,IC50,Cytochrome P450 2C9,> 10 µM
same,IC50,Cytochrome P450 2C19,> 10 µM
same,IC50,Cytochrome P450 2D6,> 10 µM
same,IC50,Cytochrome P450 3A4,> 10 µM
same,IC50,[23],> 30 µM
same,clearance,[24],3.59 mL/min/kg
same,Vd,[25],10.4 L/kg
same,half-life,[26],46.3 h
same,Cmax,[27],503 ng/mL
same,AUC(0-t),[28],10200 ng·h/mL
same,bioavailability,[29],40.7%
same,clearance,[30],8.25 mL/min/kg
same,Vd,[31],9.2 L/kg
same,half-life,[32],25.6 h
same,Cmax,[33],328 ng/mL
same,AUC(0-t),[34],4080 ng·h/mL
same,bioavailability,[35],36.7%
same,clearance,[36],2.04 mL/min/kg
same,Vd,[37],6.04 L/kg
same,half-life,[38],56.2 h
same,Cmax,[39],390 ng/mL
same,AUC(0-t),[40],8500 ng·h/mL
same,bioavailability,[41],58.9%
same,concentration at 96 h,[10],857 ng/g
same,concentration at 96 h,[11],25.4 ng/mL
same,Kp at 96 h,[12],33.7
same,concentration at 96 h,[13],337 ng/g
same,concentration at 96 h,[14],4.74 ng/mL
same,Kp at 96 h,[15],71.1
same,AUC at 336 h,[42],248 µM·h
same,Activity,[43],Toxic
same,Activity,[18],Non-Toxic
